From ChEMBL document CHEMBL3864143, “Design, synthesis and biological evaluation of novel non-covalent piperidine-containing peptidyl proteasome inhibitors” (Bioorg Med Chem, 2016)
The source made the active and inactive calls. The rule behind the calls is not given here.

Assays:
[1] = Antiproliferative activity against human MM1S cells measured after 72 hrs by MTS assay; type: functional, cell-based; conditions: MM1.S
How it was run: (§1)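 MM-1S seeded at 2×10^4/well and RPMI 8226 at 0.5×10^4/well, exposed to compounds for 72 h. MTS then added at 0.5 mg/mL final for 2–4 h, absorbance read at 490 nm with 690 nm background subtraction. Growth inhibition = (A_control − A_sample)/A_control; IC50 from nonlinear sigmoidal variable-slope dose-response fit.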

[2] = Antiproliferative activity against human RPMI8226 cells measured after 72 hrs by MTS assay; type: functional, cell-based; conditions: RPMI-8226, 72 h; how it was run: as §1
[3] = biological target: T1, Proteasome Macropain subunit MB1 (Homo sapiens, UniProt P28074); experiment: Inhibition of chymotrypsin-like activity of human 20S proteasome preincubated for 15 mins followed by addition of Suc-Leu-Leu-Val-Tyr-AMC as substrate by fluorescence analysis
T1 sequence (P28074 whole entry): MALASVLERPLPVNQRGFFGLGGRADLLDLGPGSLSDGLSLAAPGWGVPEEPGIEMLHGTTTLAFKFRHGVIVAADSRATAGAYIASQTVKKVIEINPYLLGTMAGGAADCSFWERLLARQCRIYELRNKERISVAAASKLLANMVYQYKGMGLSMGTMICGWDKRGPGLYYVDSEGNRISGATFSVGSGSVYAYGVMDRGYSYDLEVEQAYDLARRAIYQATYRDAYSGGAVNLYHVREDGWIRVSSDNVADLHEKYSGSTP
How it was run: (§2)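 Purified human proteasome (25 µg/mL working stock) in 100 mM Tris-HCl pH 8.0 preincubated 15 min with compound. Suc-LLVY-AMC added (50 µM as listed), AMC release followed by fluorescence increase at ex 355/em 460 nm. IC50 by sigmoidal variable-slope fit, mean of three independent determinations.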

[4] = biological target: T2, Proteasome subunit beta type-5 (Mus musculus) (UniProt O55234); experiment: Inhibition of chymotrypsin-like activity of 20S proteasome in mouse blood at 0.5 to 12.5 uM preincubated for 40 mins followed by addition of Suc-Leu-Leu-Val-Tyr-AMC as substrate relative to control; type: tissue-based
T2 sequence (whole entry): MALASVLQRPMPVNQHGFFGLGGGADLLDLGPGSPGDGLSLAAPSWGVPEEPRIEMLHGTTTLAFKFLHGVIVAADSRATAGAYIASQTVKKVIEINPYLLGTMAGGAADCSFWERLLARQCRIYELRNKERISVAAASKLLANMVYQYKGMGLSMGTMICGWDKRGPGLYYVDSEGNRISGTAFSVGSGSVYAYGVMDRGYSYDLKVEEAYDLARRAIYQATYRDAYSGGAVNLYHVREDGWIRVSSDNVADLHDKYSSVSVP
How it was run: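 Whole blood from normal mice incubated 40 min with compound (compound:serum 1:50 by volume), centrifuged, cells lysed in 5 mM EDTA pH 8.0 at 4°C for 60 min. Lysate protein (Bradford, 100 µg) assayed in 20 mM HEPES pH 8.0, 0.5 mM EDTA, 0.05% SDS, 1% DMSO with 50 µM Suc-LLVY-AMC; fluorescence at ex 355/em 460 nm.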

[5] = Half life in mouse plasma at 2 uM by LC-MS/MS analysis; type: ADME, cell-free
How it was run: (§3)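 Sodium-heparin mouse plasma or blood, pre-warmed to 37°C, spiked to 2 µM final from a 0.02 mM dosing solution in 0.05 M sodium phosphate with 0.5% BSA; duplicates held at 37°C. Time points quenched with acetonitrile, supernatant diluted 1:1 in water for LC-MS/MS. Percent remaining from analyte/internal-standard peak-area ratio versus time 0; T1/2 from single-phase exponential decay fit.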

[6] = Half life in mouse blood at 2 uM by LC-MS/MS analysis; type: ADME, tissue-based; how it was run: as §3
[7] = biological target: T1, Proteasome Macropain subunit MB1; experiment: Inhibition of chymotrypsin-like activity of 20S proteasome (unknown origin) using succinyl-leu-leu-val-tyr-7-amino-4-methyl coumarin as substrate after 15 mins by fluorescent spectroscopic method; how it was run: as §2

IC50 [3] [nM]	inhibition [4]	half-life at 2 µM [5] [h]	half-life at 2 µM [6] [h]	IC50 [7] [nM]	Compound	IC50 [1] [nM]	IC50 [2] [nM]
15.7					COc1ccc(NC(=O)C2CCN(C(=O)N[C@@H](CCc3ccccc3)C(=O)N[C@@H](CCc3ccccc3)C(=O)NCc3ccccc3Cl)CC2)cc1	92.9	84.6
4.3	> 60%				O=C(Nc1nccs1)C1CCN(C(=O)N[C@@H](CCc2ccccc2)C(=O)N[C@@H](CCc2ccccc2)C(=O)NCc2ccccc2Cl)CC1	32.5	29.5
1.4	> 60%	7.25	2.98		O=C(Nc1cccnc1)C1CCN(C(=O)N[C@@H](CCc2ccccc2)C(=O)N[C@@H](CCc2ccccc2)C(=O)NCc2ccccc2Cl)CC1	9.5	13.9
2.4	> 60%				O=C(Nc1ccccn1)C1CCN(C(=O)N[C@@H](CCc2ccccc2)C(=O)N[C@@H](CCc2ccccc2)C(=O)NCc2ccccc2Cl)CC1	22.2	24.7
344					O=C(NC1CCN(C(=O)N[C@@H](Cc2ccccc2)C(=O)N[C@@H](CCc2ccccc2)C(=O)NCc2ccccc2Cl)CC1)c1cnccn1		
670					C[C@H](NC(=O)N1CCC(NC(=O)c2cnccn2)CC1)C(=O)N[C@@H](CCc1ccccc1)C(=O)NCc1ccccc1Cl		
3	> 60%				O=C(Nc1ccccc1)C1CCN(C(=O)N[C@@H](CCc2ccccc2)C(=O)N[C@@H](CCc2ccccc2)C(=O)NCc2ccccc2Cl)CC1	20.2	18.5
23.7					O=C(NC1CCN(C(=O)N[C@@H](CCc2ccccc2)C(=O)N[C@@H](CCc2ccccc2)C(=O)NCc2ccccc2Cl)CC1)c1cnccn1		
				140	COc1ccc2c(c1)C(CC(=O)N[C@@H](CC(C)C)C(=O)N[C@H](CC(C)C)C(=O)NCc1c(F)cccc1F)CC2=O (stereo not given in full)		
14.7					O=C(Nc1cnccn1)C1CCN(C(=O)N[C@@H](CCc2ccccc2)C(=O)N[C@@H](CCc2ccccc2)C(=O)NCc2ccccc2Cl)CC1	135	196
16.6					CC(C)C[C@H](NC(=O)N1CCC(C(=O)Nc2cnccn2)CC1)C(=O)N[C@@H](CCc1ccccc1)C(=O)NCc1ccccc1Cl	261	371
601					C[C@H](NC(=O)N1CCC(C(=O)Nc2cnccn2)CC1)C(=O)N[C@@H](CCc1ccccc1)C(=O)NCc1ccccc1Cl		
153					O=C(Nc1cnccn1)C1CCN(C(=O)N[C@@H](Cc2ccccc2)C(=O)N[C@@H](CCc2ccccc2)C(=O)NCc2ccccc2Cl)CC1		
16.9					O=C(Nc1ccc(F)cc1)C1CCN(C(=O)N[C@@H](CCc2ccccc2)C(=O)N[C@@H](CCc2ccccc2)C(=O)NCc2ccccc2Cl)CC1	107	94.3
	Active				CC(C)C[C@H](NC(=O)[C@H](CCc1ccccc1)NC(=O)CN1CCOCC1)C(=O)N[C@@H](Cc1ccccc1)C(=O)N[C@@H](CC(C)C)C(=O)[C@@]1(C)CO1 [CARFILZOMIB]	1.5	13.2
45.7					CC(C)C[C@H](NC(=O)N1CCC(NC(=O)c2cnccn2)CC1)C(=O)N[C@@H](CCc1ccccc1)C(=O)NCc1ccccc1Cl		
